Calls of active or inactive are those of the source. The rule behind the calls is not given here.
Tests used:
[1] = target: T1, DNA topoisomerase 1 (Homo sapiens) (UniProt P11387); assay: Inhibition of topoisomerase 1 catalytic activity assessed as relaxation of supercoiled plasmid DNA at 100 uM after 30 mins by agarose gel electrophoresis
T1 sequence (whole entry): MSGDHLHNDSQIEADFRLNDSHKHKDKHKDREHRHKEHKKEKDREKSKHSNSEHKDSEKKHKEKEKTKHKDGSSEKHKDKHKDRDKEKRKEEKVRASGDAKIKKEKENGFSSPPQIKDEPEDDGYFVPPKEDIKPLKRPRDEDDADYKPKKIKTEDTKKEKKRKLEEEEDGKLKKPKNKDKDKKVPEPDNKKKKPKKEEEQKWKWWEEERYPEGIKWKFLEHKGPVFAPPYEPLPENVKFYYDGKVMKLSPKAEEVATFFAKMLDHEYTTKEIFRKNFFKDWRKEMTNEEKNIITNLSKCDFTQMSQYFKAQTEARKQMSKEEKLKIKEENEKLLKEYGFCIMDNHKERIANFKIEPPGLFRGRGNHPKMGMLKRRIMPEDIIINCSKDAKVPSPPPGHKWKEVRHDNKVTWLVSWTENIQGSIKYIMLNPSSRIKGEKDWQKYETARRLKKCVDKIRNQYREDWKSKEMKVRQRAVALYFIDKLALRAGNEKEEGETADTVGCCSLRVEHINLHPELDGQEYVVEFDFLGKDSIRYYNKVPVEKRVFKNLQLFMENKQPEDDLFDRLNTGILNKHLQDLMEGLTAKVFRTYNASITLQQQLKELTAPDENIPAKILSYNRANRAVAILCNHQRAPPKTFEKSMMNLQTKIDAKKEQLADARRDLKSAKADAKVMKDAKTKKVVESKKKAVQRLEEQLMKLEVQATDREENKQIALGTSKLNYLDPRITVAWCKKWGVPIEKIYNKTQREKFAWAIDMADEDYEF
Method in brief: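 Compound at 100 µM final with topoisomerase I (2U), 37 °C 30 min. Stopped with 1% SDS, proteinase K digestion, 1% agarose TAE gel, ethidium bromide stain, imaging quantitation. Scored 0 to 3+ against camptothecin.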

MDA-MB-231 [2] = assay: Antiproliferative activity against human MDA-MB-231 cells after 3 days by MTT assay; assay type: functional, cell-based; settings: MDA-MB-231, 72 h
Method in brief: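 MDA-MB-231 cells kept in RPMI 1640 with 10% heat-inactivated FBS and 25 mM HEPES at 37 °C in 5% CO2. Plated at about 15 000/well and preincubated 1 day, then exposed to compound for 3 days at 37 °C, with doses in triplicate. MTT added for 4 h, formazan dissolved in detergent overnight at room temperature in the dark, OD read at 580 nm against a cell-free blank. Cell numbers from a calibration curve; IC50 from dose-response curves.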

SW948 = assay: Antiproliferative activity against human SW948 cells after 3 days by XTT assay; assay type: functional, cell-based; settings: SW948, 72 h
Method in brief: (§1)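 Cells plated at 4000/well and grown 1 day at 37 °C, then exposed to a range of drug concentrations for 3 more days. Read-out by XTT tetrazolium reduction on a plate reader. Each concentration run in triplicate. IC50 taken from a linear-quadratic fit. Assays repeated two or three times and reported as mean ± SE. HCT-116 kept in modified McCoy's 5a and SW948 in Leibovitz's L-15, each with 10% heat-inactivated FBS and 2 mM L-glutamine.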

HCT-116 = assay: Antiproliferative activity against human HCT116 cells after 3 days by XTT assay; assay type: functional, cell-based; settings: HCT-116, 72 h; method in brief: as §1
[3] = target: DNA topoisomerase 2-alpha (Homo sapiens) (UniProt P11388); assay: Inhibition of topoisomerase 2 alpha catalytic activity assessed as decatenation of kinetoplast DNA at 100 uM after 15 mins by agarose gel electrophoresis
DNA topoisomerase 2-alpha (Homo sapiens), sequence (P11388 whole entry): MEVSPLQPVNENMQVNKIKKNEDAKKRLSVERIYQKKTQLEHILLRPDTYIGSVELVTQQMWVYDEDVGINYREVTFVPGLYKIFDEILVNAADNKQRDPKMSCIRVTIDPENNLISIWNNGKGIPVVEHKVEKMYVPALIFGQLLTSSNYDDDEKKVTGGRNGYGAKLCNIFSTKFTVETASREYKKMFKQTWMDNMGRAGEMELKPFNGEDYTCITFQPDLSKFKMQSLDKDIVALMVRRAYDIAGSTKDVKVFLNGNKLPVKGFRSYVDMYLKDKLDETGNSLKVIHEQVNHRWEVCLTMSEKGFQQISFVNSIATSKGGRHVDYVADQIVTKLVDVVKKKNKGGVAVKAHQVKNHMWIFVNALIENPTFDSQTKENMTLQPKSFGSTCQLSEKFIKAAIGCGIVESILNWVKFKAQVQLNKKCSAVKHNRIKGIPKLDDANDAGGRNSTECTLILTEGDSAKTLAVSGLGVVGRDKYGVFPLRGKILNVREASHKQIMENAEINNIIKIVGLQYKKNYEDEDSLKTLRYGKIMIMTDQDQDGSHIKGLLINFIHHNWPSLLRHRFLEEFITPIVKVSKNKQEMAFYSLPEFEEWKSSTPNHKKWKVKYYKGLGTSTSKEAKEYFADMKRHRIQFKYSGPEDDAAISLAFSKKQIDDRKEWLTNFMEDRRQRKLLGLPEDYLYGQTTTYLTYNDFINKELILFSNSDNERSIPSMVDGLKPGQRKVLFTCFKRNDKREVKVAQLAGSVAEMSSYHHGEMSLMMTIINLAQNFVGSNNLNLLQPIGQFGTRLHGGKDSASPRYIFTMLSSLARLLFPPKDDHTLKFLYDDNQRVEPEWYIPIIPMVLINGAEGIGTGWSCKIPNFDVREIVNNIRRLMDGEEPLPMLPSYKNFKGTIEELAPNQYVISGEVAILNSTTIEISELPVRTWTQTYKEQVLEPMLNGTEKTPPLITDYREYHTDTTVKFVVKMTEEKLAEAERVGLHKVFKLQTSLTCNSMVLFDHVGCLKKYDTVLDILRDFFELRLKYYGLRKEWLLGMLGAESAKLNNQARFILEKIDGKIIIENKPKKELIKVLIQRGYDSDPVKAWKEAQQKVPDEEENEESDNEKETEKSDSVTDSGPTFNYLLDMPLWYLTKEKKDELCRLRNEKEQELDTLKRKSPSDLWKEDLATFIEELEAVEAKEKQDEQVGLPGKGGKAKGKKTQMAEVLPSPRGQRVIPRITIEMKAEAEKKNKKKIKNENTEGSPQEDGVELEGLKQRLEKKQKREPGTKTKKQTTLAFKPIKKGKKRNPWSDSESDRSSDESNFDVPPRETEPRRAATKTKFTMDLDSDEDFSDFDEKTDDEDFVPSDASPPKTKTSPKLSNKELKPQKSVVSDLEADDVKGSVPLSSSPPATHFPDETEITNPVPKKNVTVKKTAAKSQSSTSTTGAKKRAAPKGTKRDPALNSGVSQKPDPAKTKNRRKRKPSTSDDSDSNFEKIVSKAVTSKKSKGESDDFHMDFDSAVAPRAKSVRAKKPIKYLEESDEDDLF

MDA-MB-231 [4] = assay: Growth inhibition of human MDA-MB-231 cells; assay type: functional
HL-60(TB) = assay: Growth inhibition of human HL-60(TB) cells; assay type: functional

Question: `C=C(C)[C@@H]1CC[C@]2(C(=O)O)CC[C@]3(C)[C@H](CC[C@@H]4[C@@]5(C)CC[C@H](OC(=O)NCc6ccccc6)C(C)(C)[C@@H]5CC[C@]43C)[C@@H]12` was tested. Which inhibition [1] did it give?
Answer: Active

Question: What about the IC50 (MDA-MB-231 [2]) of the same compound?
Answer: 0.45 µM

Question: What about the IC50 (SW948) of the same compound?
Answer: > 25 µM

Question: What about the IC50 (HCT-116) of the same compound?
Answer: 22.2 µM

Question: And the inhibition [3]?
Answer: Active

Question: For `CC1(C)[C@@H](O)CC[C@]2(C)[C@H]3CC[C@@H]4[C@H]5[C@H]([C@]6(C)CO6)CC[C@]5(C(=O)O)CC[C@@]4(C)[C@]3(C)CC[C@@H]12`, which inhibition [1] is on record?
Answer: inactive

Question: What about the IC50 (MDA-MB-231 [2]) of the same compound?
Answer: 4.08 µM

Question: And the IC50 (SW948)?
Answer: > 25 µM

Question: What about the IC50 (HCT-116) of the same compound?
Answer: > 25 µM

Question: And the inhibition [3]?
Answer: inactive

Question: Which inhibition [1] does the source give for `C=C(C)[C@@H]1CC[C@]2(C(=O)O)CC[C@]3(C)[C@H](CC[C@@H]4[C@@]5(C)CC[C@H](OS(=O)(=O)c6ccccc6)C(C)(C)[C@@H]5CC[C@]43C)[C@@H]12` here?
Answer: inactive

Question: What about the IC50 (MDA-MB-231 [2]) of the same compound?
Answer: 0.8 µM

Question: And the IC50 (SW948)?
Answer: 6.84 µM

Question: And the IC50 (HCT-116)?
Answer: 21.3 µM

Question: What about the inhibition [3] of the same compound?
Answer: Active

Question: With `CC[C@@]1(O)C(=O)OCc2c1cc1n(c2=O)Cc2cc3ccccc3nc2-1` [CAMPTOTHECIN] as the compound, how does the IC50 (SW948) read?
Answer: 0.16 µM

Question: What about the IC50 (HCT-116) of the same compound?
Answer: 0.13 µM

Question: What does the source list for `COc1cc([C@@H]2c3cc4c(cc3[C@@H](O[C@@H]3O[C@@H]5CO[C@@H](C)O[C@H]5[C@H](O)[C@H]3O)[C@H]3COC(=O)[C@H]23)OCO4)cc(OC)c1O` [ETOPOSIDE]?
Answer: IC50 (SW948): 1.3 µM; inhibition [3]: Active

Question: `C=C(C)[C@@H]1CC[C@]2(C(=O)O)CC[C@]3(C)[C@H](CC[C@@H]4[C@@]5(C)CC[C@H](O)C(C)(C)[C@@H]5CC[C@]43C)[C@@H]12` [BETULINIC ACID] was tested. Which GI50 (MDA-MB-231 [4]) did it give?
Answer: 3.98 µM

Question: What about the inhibition [1] of the same compound?
Answer: inactive

Question: And the IC50 (MDA-MB-231 [2])?
Answer: 15.2 µM

Question: And the IC50 (SW948)?
Answer: 10.5 µM

Question: And the IC50 (HCT-116)?
Answer: 13.5 µM

Question: What about the GI50 (HL-60(TB)) of the same compound?
Answer: 3.16 µM

Question: And the inhibition [3]?
Answer: inactive

Question: Which inhibition [1] does the source give for `C=C(C)[C@@H]1CC[C@]2(C(=O)O)CC[C@]3(C)[C@H](CC[C@@H]4[C@@]5(C)CC[C@H](OC(=O)Nc6ccc(-c7ccccc7)cc6)C(C)(C)[C@@H]5CC[C@]43C)[C@@H]12` here?
Answer: inactive

Question: What about the IC50 (MDA-MB-231 [2]) of the same compound?
Answer: > 25 µM

Question: What about the IC50 (SW948) of the same compound?
Answer: > 25 µM

Question: And the IC50 (HCT-116)?
Answer: > 25 µM

Question: What about the inhibition [3] of the same compound?
Answer: Active

Question: `C=C(C)[C@@H]1CC[C@]2(C(=O)O)CC[C@]3(C)[C@H](CC[C@@H]4[C@@]5(C)CCC(=O)C(C)(C)[C@@H]5CC[C@]43C)[C@@H]12` [BETUNOLIC ACID] was tested. Which inhibition [1] did it give?
Answer: inactive

Question: What about the IC50 (MDA-MB-231 [2]) of the same compound?
Answer: 9.77 µM

Question: And the IC50 (SW948)?
Answer: 19.2 µM

Question: What about the IC50 (HCT-116) of the same compound?
Answer: 2.61 µM

Question: And the inhibition [3]?
Answer: inactive

Question: `C=C(C)[C@@H]1CC[C@]2(C(=O)O)CC[C@]3(C)[C@H](CC[C@@H]4[C@@]5(C)CC[C@H](OC(=O)Nc6cccc7ccccc67)C(C)(C)[C@@H]5CC[C@]43C)[C@@H]12` was tested. Which inhibition [1] did it give?
Answer: inactive

Question: And the IC50 (MDA-MB-231 [2])?
Answer: > 25 µM

Question: What about the IC50 (SW948) of the same compound?
Answer: > 25 µM

Question: What about the IC50 (HCT-116) of the same compound?
Answer: > 25 µM

Question: What about the inhibition [3] of the same compound?
Answer: Active

Question: What does the source list for `C[C@H](C=O)[C@@H]1CC[C@]2(C(=O)O)CC[C@]3(C)[C@H](CC[C@@H]4[C@@]5(C)CC[C@H](O)C(C)(C)[C@@H]5CC[C@]43C)[C@@H]12`?
Answer: inhibition [1]: Active; IC50 (MDA-MB-231 [2]): 0.17 µM; IC50 (SW948): > 25 µM; IC50 (HCT-116): > 25 µM; inhibition [3]: inactive

Question: Which inhibition [1] does the source give for `C=C(C=O)[C@@H]1CC[C@]2(C(=O)O)CC[C@]3(C)[C@H](CC[C@@H]4[C@@]5(C)CC[C@H](O)C(C)(C)[C@@H]5CC[C@]43C)[C@@H]12` here?
Answer: Active

Question: What about the IC50 (MDA-MB-231 [2]) of the same compound?
Answer: 1.37 µM

Question: What about the IC50 (SW948) of the same compound?
Answer: 14.9 µM

Question: What about the IC50 (HCT-116) of the same compound?
Answer: 4.38 µM

Question: And the inhibition [3]?
Answer: inactive

Question: What does the source list for `C=C(C)[C@@H]1CC[C@]2(C(=O)NS(=O)(=O)c3ccccc3)CC[C@]3(C)[C@H](CC[C@@H]4[C@@]5(C)CC[C@H](OC(=O)NS(=O)(=O)c6ccccc6)C(C)(C)[C@@H]5CC[C@]43C)[C@@H]12`?
Answer: inhibition [1]: Active; IC50 (MDA-MB-231 [2]): 0.92 µM; IC50 (SW948): 17.4 µM; IC50 (HCT-116): 13.3 µM; inhibition [3]: Active

Question: Which results are given for `C=C(C)[C@@H]1CC[C@]2(C(O)=S)CC[C@]3(C)[C@H](CC[C@@H]4[C@@]5(C)CC[C@H](OP(=S)(S)c6ccc(OC)cc6)C(C)(C)[C@@H]5CC[C@]43C)[C@@H]12` (stereo partly specified)?
Answer: inhibition [1]: Active; IC50 (MDA-MB-231 [2]): 9.83 µM; IC50 (SW948): > 25 µM; IC50 (HCT-116): > 25 µM; inhibition [3]: Active

Question: Which results are given for `C=CCNC(=O)O[C@H]1CC[C@]2(C)[C@H]3CC[C@@H]4[C@H]5[C@H](C(=C)C)CC[C@]5(C(=O)O)CC[C@@]4(C)[C@]3(C)CC[C@H]2C1(C)C`?
Answer: inhibition [1]: inactive; IC50 (MDA-MB-231 [2]): 0.65 µM; IC50 (SW948): 17.6 µM; IC50 (HCT-116): 17.7 µM; inhibition [3]: Active

Question: How did the inhibition [1] turn out when `C=C(C)[C@@H]1CC[C@]2(C(O)=S)CC[C@]3(C)[C@H](CC[C@@H]4[C@@]5(C)CCC(=O)C(C)(C)[C@@H]5CC[C@]43C)[C@@H]12` was run?
Answer: inactive

Question: What about the IC50 (MDA-MB-231 [2]) of the same compound?
Answer: > 25 µM

Question: What about the IC50 (SW948) of the same compound?
Answer: > 25 µM

Question: And the IC50 (HCT-116)?
Answer: > 25 µM

Question: And the inhibition [3]?
Answer: inactive
